Measurements as given in ChEMBL document CHEMBL4680221, “Discovery of pyrazole derivatives as cellular active inhibitors of histone lysine specific demethylase 5B (KDM5B/JARID1B)” (Eur J Med Chem, 2020).

Key:
[1] = biological target: T1, Lysine-specific demethylase 5B (Homo sapiens, UniProt Q9UGL1); assay: Inhibition of KDM5B in human MKN-45 cells assessed as increase in H3K4me2 accumulation measured after 5 days by Hoechst 33342 staining based immunofluorescence assay; assay type: cell-based; settings: time 5.0 day
Procedure, shortened: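 MKN45 cells were seeded and left 24 h, then treated for 5 days. Cells were fixed in 4% paraformaldehyde, permeabilised with 0.1% Triton X-100 for 20 min and blocked with 5% BSA for 1 h. H3K4me2 or H3K4me3 primary antibody was applied at 4°C overnight, followed by Alexa Fluor 488 secondary and Hoechst 33342 (5 µg/mL) nuclear stain. Signal was quantified by high content imaging; three independent experiments.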

[2] = biological target: T2, Lysine-specific demethylase 6B (Homo sapiens, UniProt O15054); assay: Inhibition of KDM6B (unknown origin) at 0.25 uM relative to control
[3] = biological target: Lysine-specific demethylase 5A (Homo sapiens, UniProt P29375); assay: Inhibition of KDM5A (unknown origin) at 0.01 uM relative to control
[4] = biological target: T2, Lysine-specific demethylase 6B; assay: Inhibition of KDM6B (unknown origin) at 0.01 uM relative to control
[5] = biological target: T1, Lysine-specific demethylase 5B; assay: Inhibition of recombinant human N-terminal FLAG-tagged KDM5B expressed in Sf9 insect cells using biotin-H3K4me as substrate by ALPHA
Procedure, shortened: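 ALPHA demethylase assay. Recombinant KDM5B (4 nM) was preincubated with compound, then biotin-H3K4me3 peptide (64 nM) was added. Buffer: 10 μM α-KG, 100 μM ascorbate, 50 μM (NH4)2Fe(SO4)2, 50 mM HEPES pH 7.5, 0.01% Tween 20, 0.1% BSA. Read-out used streptavidin donor and H3K4me1-2 antibody acceptor beads. Data were normalized to blank control and IC50 fitted.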

[6] = biological target: T2, Lysine-specific demethylase 6B; assay: Inhibition of KDM6B (unknown origin) at 1 uM relative to control

T2 sequence (O15054 whole entry): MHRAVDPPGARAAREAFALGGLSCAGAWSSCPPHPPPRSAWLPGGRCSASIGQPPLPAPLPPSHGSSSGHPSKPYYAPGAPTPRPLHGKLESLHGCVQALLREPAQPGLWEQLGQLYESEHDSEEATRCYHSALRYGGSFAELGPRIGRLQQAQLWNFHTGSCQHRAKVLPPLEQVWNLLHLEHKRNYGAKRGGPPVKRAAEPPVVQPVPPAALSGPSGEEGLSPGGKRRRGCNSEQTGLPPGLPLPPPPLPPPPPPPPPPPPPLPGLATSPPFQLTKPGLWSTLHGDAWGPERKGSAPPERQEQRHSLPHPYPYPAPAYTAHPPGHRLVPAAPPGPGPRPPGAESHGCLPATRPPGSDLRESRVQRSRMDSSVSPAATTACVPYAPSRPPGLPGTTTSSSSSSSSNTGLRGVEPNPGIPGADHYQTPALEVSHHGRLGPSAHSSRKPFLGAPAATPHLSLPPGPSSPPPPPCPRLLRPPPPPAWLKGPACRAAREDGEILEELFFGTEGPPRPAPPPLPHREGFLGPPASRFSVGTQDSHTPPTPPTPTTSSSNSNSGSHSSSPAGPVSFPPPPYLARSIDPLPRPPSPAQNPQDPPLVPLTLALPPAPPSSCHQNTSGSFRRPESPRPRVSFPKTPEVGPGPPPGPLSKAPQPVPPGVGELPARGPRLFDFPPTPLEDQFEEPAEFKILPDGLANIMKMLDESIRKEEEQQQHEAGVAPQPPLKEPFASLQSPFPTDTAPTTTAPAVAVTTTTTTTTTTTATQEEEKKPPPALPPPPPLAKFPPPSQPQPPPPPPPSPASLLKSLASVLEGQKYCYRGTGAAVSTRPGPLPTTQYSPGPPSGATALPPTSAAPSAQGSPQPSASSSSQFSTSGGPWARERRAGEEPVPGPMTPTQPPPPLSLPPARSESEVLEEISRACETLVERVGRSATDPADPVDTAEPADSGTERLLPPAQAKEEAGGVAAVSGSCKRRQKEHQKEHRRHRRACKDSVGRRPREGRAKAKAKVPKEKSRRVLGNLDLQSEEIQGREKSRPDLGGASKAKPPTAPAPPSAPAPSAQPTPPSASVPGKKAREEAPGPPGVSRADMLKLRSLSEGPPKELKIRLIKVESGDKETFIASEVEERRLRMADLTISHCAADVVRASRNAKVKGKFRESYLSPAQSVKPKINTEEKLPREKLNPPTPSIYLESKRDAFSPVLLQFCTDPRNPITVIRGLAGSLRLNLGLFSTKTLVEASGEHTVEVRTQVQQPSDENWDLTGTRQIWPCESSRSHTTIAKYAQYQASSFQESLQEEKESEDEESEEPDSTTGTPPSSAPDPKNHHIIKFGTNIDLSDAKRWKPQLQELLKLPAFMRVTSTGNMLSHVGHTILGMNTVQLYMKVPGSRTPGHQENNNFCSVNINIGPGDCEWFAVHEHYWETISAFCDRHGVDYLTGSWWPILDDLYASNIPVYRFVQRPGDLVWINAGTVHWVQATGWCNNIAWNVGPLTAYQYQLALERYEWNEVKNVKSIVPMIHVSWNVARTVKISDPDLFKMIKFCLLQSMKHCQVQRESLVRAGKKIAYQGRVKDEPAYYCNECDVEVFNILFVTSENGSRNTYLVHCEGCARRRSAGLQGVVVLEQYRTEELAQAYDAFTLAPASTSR
T1 sequence (Q9UGL1 whole entry): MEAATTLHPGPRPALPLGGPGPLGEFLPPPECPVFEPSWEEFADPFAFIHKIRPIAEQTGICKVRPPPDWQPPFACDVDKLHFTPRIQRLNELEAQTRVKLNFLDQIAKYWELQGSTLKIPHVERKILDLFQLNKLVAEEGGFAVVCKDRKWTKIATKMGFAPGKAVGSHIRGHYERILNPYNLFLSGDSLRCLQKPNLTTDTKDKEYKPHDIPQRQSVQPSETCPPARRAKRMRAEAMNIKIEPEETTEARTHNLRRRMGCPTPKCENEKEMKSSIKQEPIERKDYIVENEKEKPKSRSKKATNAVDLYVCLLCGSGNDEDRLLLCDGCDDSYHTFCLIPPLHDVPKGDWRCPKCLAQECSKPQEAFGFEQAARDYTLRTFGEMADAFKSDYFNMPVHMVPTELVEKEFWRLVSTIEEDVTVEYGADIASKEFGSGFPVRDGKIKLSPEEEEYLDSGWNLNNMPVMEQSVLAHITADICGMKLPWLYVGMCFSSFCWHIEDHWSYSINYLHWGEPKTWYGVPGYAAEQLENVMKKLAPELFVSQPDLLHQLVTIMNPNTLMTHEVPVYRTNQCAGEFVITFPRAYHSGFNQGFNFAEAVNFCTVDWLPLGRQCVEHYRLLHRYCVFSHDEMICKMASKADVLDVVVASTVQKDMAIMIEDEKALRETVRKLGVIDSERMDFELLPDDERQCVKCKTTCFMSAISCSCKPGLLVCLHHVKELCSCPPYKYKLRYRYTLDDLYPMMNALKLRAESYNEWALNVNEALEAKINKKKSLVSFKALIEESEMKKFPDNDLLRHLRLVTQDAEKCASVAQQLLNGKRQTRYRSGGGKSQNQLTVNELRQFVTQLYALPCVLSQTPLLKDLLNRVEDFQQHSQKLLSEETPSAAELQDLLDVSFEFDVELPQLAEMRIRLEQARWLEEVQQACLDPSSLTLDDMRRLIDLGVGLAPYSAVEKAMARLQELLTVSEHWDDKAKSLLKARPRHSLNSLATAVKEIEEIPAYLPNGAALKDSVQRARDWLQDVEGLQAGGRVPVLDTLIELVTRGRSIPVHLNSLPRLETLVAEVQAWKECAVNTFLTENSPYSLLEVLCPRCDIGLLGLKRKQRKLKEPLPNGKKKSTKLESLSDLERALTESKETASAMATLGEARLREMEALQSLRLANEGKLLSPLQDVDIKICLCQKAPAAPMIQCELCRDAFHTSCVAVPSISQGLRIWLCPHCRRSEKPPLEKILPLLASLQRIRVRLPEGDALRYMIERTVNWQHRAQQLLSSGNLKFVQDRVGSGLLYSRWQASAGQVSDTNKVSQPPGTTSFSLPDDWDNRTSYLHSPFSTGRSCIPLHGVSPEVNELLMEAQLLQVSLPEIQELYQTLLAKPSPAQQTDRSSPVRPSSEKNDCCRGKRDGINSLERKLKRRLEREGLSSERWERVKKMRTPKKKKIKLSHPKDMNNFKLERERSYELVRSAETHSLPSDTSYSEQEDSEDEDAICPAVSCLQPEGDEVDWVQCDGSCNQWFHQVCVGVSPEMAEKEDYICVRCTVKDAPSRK
Chain of Lysine-specific demethylase 5A (P29375 whole entry): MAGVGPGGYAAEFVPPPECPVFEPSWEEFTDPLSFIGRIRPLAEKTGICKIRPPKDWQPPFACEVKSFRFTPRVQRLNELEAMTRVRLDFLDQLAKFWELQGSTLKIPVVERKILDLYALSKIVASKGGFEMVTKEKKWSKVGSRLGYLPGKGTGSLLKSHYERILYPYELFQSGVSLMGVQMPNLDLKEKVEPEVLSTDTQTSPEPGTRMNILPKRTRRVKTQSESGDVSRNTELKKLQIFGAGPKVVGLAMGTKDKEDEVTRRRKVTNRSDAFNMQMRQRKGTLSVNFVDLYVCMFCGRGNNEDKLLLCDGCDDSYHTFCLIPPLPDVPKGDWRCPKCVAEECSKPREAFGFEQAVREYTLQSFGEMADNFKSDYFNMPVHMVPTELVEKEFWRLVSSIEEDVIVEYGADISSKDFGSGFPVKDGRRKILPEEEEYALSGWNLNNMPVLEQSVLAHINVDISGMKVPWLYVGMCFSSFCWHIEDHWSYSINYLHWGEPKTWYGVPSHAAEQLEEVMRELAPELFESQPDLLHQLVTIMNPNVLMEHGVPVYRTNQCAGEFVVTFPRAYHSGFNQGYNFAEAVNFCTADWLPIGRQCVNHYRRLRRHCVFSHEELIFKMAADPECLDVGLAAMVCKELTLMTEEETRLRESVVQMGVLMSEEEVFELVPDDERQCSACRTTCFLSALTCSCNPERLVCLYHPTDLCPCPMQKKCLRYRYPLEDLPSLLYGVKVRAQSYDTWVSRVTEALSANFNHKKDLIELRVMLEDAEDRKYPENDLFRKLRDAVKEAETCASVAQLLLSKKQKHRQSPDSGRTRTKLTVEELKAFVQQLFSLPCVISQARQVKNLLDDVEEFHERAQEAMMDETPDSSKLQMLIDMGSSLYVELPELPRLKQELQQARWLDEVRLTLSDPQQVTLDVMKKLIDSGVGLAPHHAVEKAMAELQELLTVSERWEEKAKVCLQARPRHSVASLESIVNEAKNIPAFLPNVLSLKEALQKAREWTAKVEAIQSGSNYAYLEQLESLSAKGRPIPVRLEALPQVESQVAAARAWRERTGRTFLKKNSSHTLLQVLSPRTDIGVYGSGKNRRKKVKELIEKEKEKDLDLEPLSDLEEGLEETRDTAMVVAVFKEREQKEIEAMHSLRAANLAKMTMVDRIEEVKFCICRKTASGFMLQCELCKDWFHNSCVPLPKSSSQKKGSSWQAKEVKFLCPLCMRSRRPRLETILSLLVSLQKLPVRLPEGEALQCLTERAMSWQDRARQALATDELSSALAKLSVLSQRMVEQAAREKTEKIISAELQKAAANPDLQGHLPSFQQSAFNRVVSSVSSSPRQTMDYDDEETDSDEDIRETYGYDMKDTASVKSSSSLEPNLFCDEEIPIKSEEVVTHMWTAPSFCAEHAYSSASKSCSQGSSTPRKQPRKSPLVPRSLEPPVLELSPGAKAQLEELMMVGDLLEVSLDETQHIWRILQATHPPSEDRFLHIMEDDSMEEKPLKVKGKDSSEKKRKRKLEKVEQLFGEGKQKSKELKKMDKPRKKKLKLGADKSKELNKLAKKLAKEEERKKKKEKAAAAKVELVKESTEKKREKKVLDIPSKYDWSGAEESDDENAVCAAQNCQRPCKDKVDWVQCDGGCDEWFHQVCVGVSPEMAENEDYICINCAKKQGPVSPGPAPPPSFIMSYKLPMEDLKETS

inhibition [1]: Dose-dependent effect
inhibition [2]: 12.4%
inhibition [3]: 20.1%
inhibition [4]: 3.57%
IC50 [5]: 24.4 nM
inhibition [6]: 19.6%
SMILES: COc1ccc(-n2cc(C(=O)NCC(C)(C)N3CCOCC3)c(-c3ccccc3)n2)cc1
